This passage reports IC50 results from ChEMBL document CHEMBL1681654, “Structure and activity relationship of 2-(substituted benzoyl)-hydroxyindoles as novel CaMKII inhibitors” (Bioorg Med Chem Lett, 2011).

This assay in a line: Inhibition of recombinant CAMK2 expressed in Sf9 cells after 20 mins. In a few lines: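 Baculovirus-expressed CaMKII from infected Sf9 cells (harvested day 3), purified on calmodulin affinity resin. Assayed in 25 mM Tris–HCl pH 7.5, 2 mM DTT, 10 mM MgCl₂, 0.1% CHAPS, 1 mM CaCl₂ with autocamtide-2 substrate, CaM and [γ-³³P]ATP (350–1500 cpm/pmol); 20 min, 30 °C. Reaction spotted onto P30 filtermat, washed with 75 mM phosphoric acid, counted by scintillation.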

Bounds are passed on as bounds.

For the molecule `O=C(c1ccc(Oc2ccccc2)cc1)c1cc2cc(O)ccc2n1CCO`, the IC50 came out at 1.9 µM.
With `O=C(c1ccc(F)cc1)c1cc2cc(O)ccc2[nH]1` the figure was above 10 µM; with `CCOC(=O)Cn1c(C(=O)c2ccc(Oc3ccccc3)cc2)cc2cc(O)ccc21`, 0.77 µM.
With `O=C(c1ccc(-c2ccccc2)cc1)c1cc2cc(O)ccc2[nH]1` the figure was 6.4 µM.
To `O=C(c1ccc(Oc2ccccc2)cc1)c1cc2cc(O)ncc2[nH]1` belongs 6.8 µM.
Take `O=C(c1ccc(OC2CCCC2)cc1)c1cc2cc(O)ccc2[nH]1`: the IC50 turned out to be 3.9 µM.
With `COc1ccc(S(=O)(=O)N(CCO)c2ccccc2CN(C)C/C=C/c2ccc(Cl)cc2)cc1` the figure was 1.6 µM; with `O=C(c1ccc(OC2CCOC2)cc1)c1cc2cc(O)ccc2[nH]1` (stereo unspecified), 6.8 µM; with `O=C(c1ccc(Oc2ccccc2)cc1)c1cc2cc(O)ccc2[nH]1`, 0.61 µM.
With `O=C(c1ccc(Oc2ccccc2)cc1)c1cc2ccccc2[nH]1` the figure was 7.5 µM.
To `O=C(c1ccc(Cl)cc1)c1cc2cc(O)ccc2[nH]1` belongs above 10 µM; to `O=C(c1ccc(OC2CCCCC2)cc1)c1cc2cc(O)ccc2[nH]1`, 2.3 µM; to `O=C(c1cccc(Oc2ccccc2)c1)c1cc2cc(O)ccc2[nH]1`, 1.7 µM.
On to `O=C(O)Cn1c(C(=O)c2ccc(Oc3ccccc3)cc2)cc2cc(O)ccc21`, for which the IC50 is 1.8 µM.
With `O=C(c1ccc(Oc2ccccc2)cc1)c1cc2ccc(O)cc2[nH]1` the figure was 2.3 µM.
With `O=C(c1cc2cc(O)ccc2[nH]1)c1ccccc1Oc1ccccc1` the figure was 1.8 µM; with `CC(=O)N1CCC(Oc2ccc(C(=O)c3cc4cc(O)ccc4[nH]3)cc2)CC1`, 9.9 µM; with `O=C(c1ccc(OC2CCNCC2)cc1)c1cc2cc(O)ccc2[nH]1`, above 10 µM.
With `Cn1c(C(=O)c2ccc(Oc3ccccc3)cc2)cc2cc(O)ccc21` the figure was 1.3 µM; with `COc1ccc(C(=O)c2cc3cc(O)ccc3[nH]2)cc1`, above 10 µM.
Take `O=C(c1ccccc1)c1cc2cc(O)ccc2[nH]1`: the IC50 is 10 µM.
With `O=C(c1ccc(Oc2ccccc2)cc1)c1cc2cc(O)ccc2n1S(=O)(=O)c1ccccc1` the figure was above 10 µM.
To `O=C(c1ccc(OC(F)(F)F)cc1)c1cc2cc(O)ccc2[nH]1` belongs above 10 µM; to `CN1CCC(Oc2ccc(C(=O)c3cc4cc(O)ccc4[nH]3)cc2)CC1`, above 10 µM; to `O=C(c1ccc(Oc2ccccc2)cc1)c1cc2nc(O)ccc2[nH]1`, above 10 µM.
With `Cc1ccc(C(=O)c2cc3cc(O)ccc3[nH]2)cc1` the figure was 8.8 µM.

For orientation: IC50 means the point on the concentration scale where inhibition reaches its midpoint.
